# Measurements gathered from unrelated publications.
# Each line is one published result; the experiments were not run side by side.
# Target: Homeodomain-interacting protein kinase 1 (HIPK1, Homo sapiens, UniProt Q86Z02)
Structure (SMILES),test,conditions,remaining binding [%]
CN(CCCC(F)(F)F)c1nccc(-c2cnn3ncccc23)n1,binding,1 µM,70
COc1cc(-c2cn(C3CCc4ccccc4N(CC(F)(F)F)C3=O)nn2)ccc1-n1ccc(C)n1 (stereo not drawn),"cell-free assay, competition with immobilised ligand",1 µM,96
C[C@@H]1CCN(c2nccc(-c3cnn4ncccc34)n2)C1,binding,1 µM,52
c1cncc(-c2cccc(Nc3nccc(NC4CCCCC4)n3)c2)c1,"binding, competition with immobilised ligand",10 µM,56
COc1ccc2c(c1)O[C@@H](c1ccc(OC)c(OC)c1)C[C@H]2NC(=O)C1(c2ccc3c(c2)OC(F)(F)O3)CC1,"cell-free assay, competition with immobilised ligand",1 µM,86
CNC(=O)[C@@H]1CC[C@@H](n2c(-c3ccc4cnccc4c3)nc3ccc(C(=O)NCc4cccc(C(N)=O)c4)cc32)C1,"binding, competition with immobilised ligand",1 µM,85
CC(=O)C1=C(C)N(c2cccc(C(F)(F)F)c2)C(=O)N[C@@H]1c1ccc(C#N)nc1,"cell-free assay, competition with immobilised ligand",1 µM,72.6
N[C@@H]1CCN(c2nccc(-c3cnn4ncccc34)n2)C1,binding,1 µM,43
CS(=O)(=O)NCC[C@H](NC(=O)c1cncc2c1cnn2-c1ccc(F)cc1)c1ccnc(S(C)(=O)=O)c1,"cell-free assay, competition with immobilised ligand",1 µM,100
O=C(Nc1c[nH]nc1C(=O)NC1CCNCC1)c1cc(F)cc(F)c1,"binding, competition with immobilised ligand",1 µM,33
CN(C)c1ncc(F)c(-c2cnn3ncccc23)n1,binding,1 µM,75
O=C(c1ccc(Nc2ncc(Cl)c(-c3cc4ccccc4s3)n2)cc1)N1CCC(N2CCCC2)CC1,"binding, competition with immobilised ligand",1 µM,1.4
COc1cnc(Nc2cccc(S(N)(=O)=O)c2)nc1N1CCN(c2ccccc2)CC1,"binding, competition with immobilised ligand",1 µM,98
O=C(O)c1cc(-c2ccc(C3CCNCC3)cc2)c2ccc(-c3ccc(C(F)(F)F)cc3)cc2c1,"cell-free assay, competition with immobilised ligand",1 µM,97
CN(C)c1nccc(-c2cnn3ncccc23)n1,binding,1 µM,55
O=C(NCCCN1CCOCC1)c1ccc(Nc2nccc(-c3cc4ccccc4s3)n2)cc1,"binding, competition with immobilised ligand",1 µM,36
COc1cc(Nc2nccc(-c3cnn4nc(OC)ccc34)n2)cc(C(F)(F)F)c1,"binding, competition with immobilised ligand",1 µM,31
O=C(c1ccc(Nc2ncc(Cl)c(-c3ccc(Cl)s3)n2)cc1)N1CCC(N2CCCC2)CC1,"binding, competition with immobilised ligand",1 µM,1.3
COc1ccnn2ncc(-c3ccnc(N(C)C)n3)c12,binding,1 µM,55
C[C@@H](c1ccc(-n2cnc3c(N)ncnc32)cc1)N1CCc2nn(C)c(Cc3ccccc3)c2C1=O,"binding, competition with immobilised ligand",0.1 µM,91
C[C@H](NC(=O)c1cnc2n1[C@](C)(Cc1ccc(C#N)cc1)C(=O)N2c1cc(Cl)c(F)c(Cl)c1)C(=O)NC1(c2ccccn2)CC1,"cell-free assay, competition with immobilised ligand",1 µM,97
